Test results: ChEMBL document CHEMBL1949496, “Synthesis of [¹⁸F]-labeled (2-(2-fluoroethoxy)ethyl)triphenylphosphonium cation as a potential agent for myocardial imaging using positron emission tomography” (Bioorg Med Chem Lett, 2012); call rule not given here

How the values were obtained:
[1] = test system: Spleen; assay: Biodistribution in BALB/c mouse spleen at 7.4 MBq, iv after 120 mins by gamma counting; format: ADME, organism-based; conditions: in vivo, 2 h
Outline: (§1)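 Tracer given intravenously to BALB/c mice; animals sampled at 10, 30, 60 and 120 min after injection. Organ radioactivity expressed as percentage of injected dose per gram of tissue (% ID/g), n = 12.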

[2] = test system: Pancreas; assay: Biodistribution in BALB/c mouse pancreas at 7.4 MBq, iv after 10 mins by gamma counting; format: ADME, organism-based; conditions: in vivo; outline: as §1
[3] = Metabolic stability in human serum assessed as compound remaining at 0.37 MBq after 4 hrs by TLC analysis; format: ADME, cell-free; conditions: read-out: Stability
Outline: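 Analysed on ITLC-sg strips developed in methylene chloride:methanol (9:2 v/v), and the strips were scanned on an automatic TLC scanner.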

[4] = test system: Muscle tissue; assay: Biodistribution in BALB/c mouse normal muscle at 7.4 MBq, iv after 30 mins by gamma counting; format: ADME, organism-based; conditions: in vivo, 0.5 h; outline: as §1
[5] = test system: H9c2; assay: Cellular uptake in rat H9c2 cells after 0.5 to 2 hrs by gamma counting in presence of CCCP; format: ADME, cell-based
Outline: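 H9c2 cells incubated with radiotracer at 37 °C for 0.5, 1 or 2 h in the presence of 0.5 µM protonophore CCCP, which abolishes mitochondrial membrane potential. Uptake expressed as percentage of applied radioactivity; means ± SD of three measurements.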

[6] = test system: Kidney; assay: Biodistribution in BALB/c mouse kidney at 7.4 MBq, iv after 120 mins by gamma counting; format: ADME, organism-based; conditions: in vivo, 2 h; outline: as §1
[7] = test system: Heart; assay: Biodistribution in BALB/c mouse heart at 7.4 MBq, iv after 120 mins by gamma counting; format: ADME, organism-based; conditions: in vivo, 2 h; outline: as §1
[8] = test system: Nucleic Acid; assay: Ratio of drug level in BALB/c mouse heart to lung at 7.4 MBq, iv after 10 mins by gamma counter; format: ADME, organism-based; conditions: in vivo
Outline: (§2)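 Normal BALB/c mice were given the 18F tracer by i.v. injection. Tissues were sampled at 10, 30, 60 and 120 min. Activity is expressed as % injected dose per gram of tissue (n = 12), and organ ratios were taken from these values.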

[9] = test system: Nucleic Acid; assay: Ratio of drug level in BALB/c mouse heart to liver at 7.4 MBq, iv after 120 mins by gamma counter; format: ADME, organism-based; conditions: in vivo, 2 h; outline: as §2
[10] = test system: Stomach; assay: Biodistribution in BALB/c mouse stomach at 7.4 MBq, iv after 10 mins by gamma counting; format: ADME, organism-based; conditions: in vivo; outline: as §1
[11] = test system: Heart; assay: Biodistribution in BALB/c mouse heart at 7.4 MBq, iv after 10 mins by gamma counting; format: ADME, organism-based; conditions: in vivo; outline: as §1
[12] = test system: Heart; assay: Drug uptake in Sprague-Dawley rat heart at 37 MBq, iv after 1 hr by micro PET analysis; format: ADME, organism-based; conditions: in vivo
Outline: (§3)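 Rats received the tracer intravenously and were imaged by micro-PET in coronal view at 0.5 h and 1.0 h after injection.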

[13] = test system: Heart; assay: Drug uptake in Sprague-Dawley rat heart at 37 MBq, iv after 0.5 hrs by micro PET analysis; format: ADME, organism-based; conditions: in vivo; outline: as §3
[14] = test system: Intestine; assay: Biodistribution in BALB/c mouse intestine at 7.4 MBq, iv after 30 mins by gamma counting; format: ADME, organism-based; conditions: in vivo, 0.5 h; outline: as §1
[15] = test system: H9c2; assay: Cellular uptake in rat H9c2 cells after 2 hrs by gamma counting; format: ADME, cell-based; conditions: h9c2, 2 h
Outline: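 Radiotracer incubated with H9c2 cells at 37 °C for 0.5, 1 or 2 h. Uptake expressed as percentage of applied radioactivity; means ± SD of three measurements.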

[16] = test system: Lung; assay: Biodistribution in BALB/c mouse lung at 7.4 MBq, iv after 10 mins by gamma counting; format: ADME, organism-based; conditions: in vivo; outline: as §1
[17] = test system: Bone; assay: Biodistribution in BALB/c mouse bone at 7.4 MBq, iv after 10 mins by gamma counting; format: ADME, organism-based, Bone element; conditions: in vivo; outline: as §1
[18] = test system: Pancreas; assay: Biodistribution in BALB/c mouse pancreas at 7.4 MBq, iv after 120 mins by gamma counting; format: ADME, organism-based; conditions: in vivo, 2 h; outline: as §1
[19] = Octanol-NaCl aqueous solution partition coefficient, log P of the compound after 20 mins by gamma counting; format: physicochemical
[20] = test system: Spleen; assay: Biodistribution in BALB/c mouse spleen at 7.4 MBq, iv after 60 mins by gamma counting; format: ADME, organism-based; conditions: in vivo, 1 h; outline: as §1
[21] = test system: Nucleic Acid; assay: Ratio of drug level in BALB/c mouse heart to liver at 7.4 MBq, iv after 30 mins by gamma counter; format: ADME, organism-based; conditions: in vivo, 0.5 h; outline: as §2
[22] = test system: Nucleic Acid; assay: Ratio of drug level in BALB/c mouse heart to lung at 7.4 MBq, iv after 60 mins by gamma counter; format: ADME, organism-based; conditions: in vivo, 1 h; outline: as §2
[23] = test system: Muscle tissue; assay: Biodistribution in BALB/c mouse normal muscle at 7.4 MBq, iv after 120 mins by gamma counting; format: ADME, organism-based; conditions: in vivo, 2 h; outline: as §1
[24] = test system: Muscle tissue; assay: Biodistribution in BALB/c mouse normal muscle at 7.4 MBq, iv after 10 mins by gamma counting; format: ADME, organism-based; conditions: in vivo; outline: as §1
[25] = test system: Liver; assay: Biodistribution in BALB/c mouse liver at 7.4 MBq, iv after 120 mins by gamma counting; format: ADME, organism-based; conditions: in vivo, 2 h; outline: as §1
[26] = test system: Bone; assay: Biodistribution in BALB/c mouse bone at 7.4 MBq, iv after 30 mins by gamma counting; format: ADME, organism-based, Bone element; conditions: in vivo, 0.5 h; outline: as §1
[27] = test system: Spleen; assay: Biodistribution in BALB/c mouse spleen at 7.4 MBq, iv after 30 mins by gamma counting; format: ADME, organism-based; conditions: in vivo, 0.5 h; outline: as §1
[28] = test system: Intestine; assay: Biodistribution in BALB/c mouse intestine at 7.4 MBq, iv after 120 mins by gamma counting; format: ADME, organism-based; conditions: in vivo, 2 h; outline: as §1
[29] = test system: Lung; assay: Biodistribution in BALB/c mouse lung at 7.4 MBq, iv after 30 mins by gamma counting; format: ADME, organism-based; conditions: in vivo, 0.5 h; outline: as §1
[30] = test system: Bone; assay: Biodistribution in BALB/c mouse bone at 7.4 MBq, iv after 60 mins by gamma counting; format: ADME, organism-based, Bone element; conditions: in vivo, 1 h; outline: as §1
[31] = test system: Intestine; assay: Biodistribution in BALB/c mouse intestine at 7.4 MBq, iv after 60 mins by gamma counting; format: ADME, organism-based; conditions: in vivo, 1 h; outline: as §1
[32] = test system: Lung; assay: Biodistribution in BALB/c mouse lung at 7.4 MBq, iv after 120 mins by gamma counting; format: ADME, organism-based; conditions: in vivo, 2 h; outline: as §1

Drug uptake [1]: 1.23 % ID/g | Drug uptake [2]: 8.8 % ID/g | remaining at 4 h, 0.37 MBq [3]: > 95% | Drug uptake [4]: 5.27 % ID/g | Drug uptake [5]: Not Active | Drug uptake [6]: 9.28 % ID/g | Drug uptake [7]: 24.27 % ID/g | Ratio [8]: 4.58 | Ratio [9]: 19.16 | Drug uptake [10]: 3.75 % ID/g | Drug uptake [11]: 35.23 % ID/g | Drug uptake [12]: Active | Drug uptake [13]: Active | Drug uptake [14]: 8.52 % ID/g | Drug uptake [15]: 0.68% | Drug uptake [16]: 7.69 % ID/g | Drug uptake [17]: 3.37 % ID/g | Drug uptake [18]: 5.44 % ID/g | logP at 20 min [19]: 0.89 | Drug uptake [20]: 1.95 % ID/g | Ratio [21]: 8.05 | Ratio [22]: 5.05 | Drug uptake [23]: 3.2 % ID/g | Drug uptake [24]: 6.46 % ID/g | Drug uptake [25]: 1.33 % ID/g | Drug uptake [26]: 2.35 % ID/g | Drug uptake [27]: 2.81 % ID/g | Drug uptake [28]: 2.66 % ID/g | Drug uptake [29]: 5.18 % ID/g | Drug uptake [30]: 2.44 % ID/g | Drug uptake [31]: 4.67 % ID/g | Drug uptake [32]: 5.55 % ID/g
SMILES: [18F]CCOCC[P+](c1ccccc1)(c1ccccc1)c1ccccc1
